Assay results: ChEMBL document CHEMBL3804799, “Synthesis and Biological Evaluation of Novel σ1 Receptor Ligands for Treating Neuropathic Pain: 6-Hydroxypyridazinones” (J Med Chem, 2016)

Experiments:
Rattus norvegicus [1] = assay: Antiallodynic activity in po dosed Sprague-Dawley rat chronic constriction injury-induced neuropathic pain model assessed as inhibition of mechanical allodynia administered as bid on day 15th and 18th post surgery by Von frey test; assay type: functional
In short: (§1)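 Sciatic nerve CCI in SD rats (Bennett–Xie) under 5% chloral hydrate: four loose 4-0 silk ligatures on the right sciatic nerve, about 1 cm proximal to the trifurcation. Oral dosing in 0.5% methylcellulose (10 mL/kg), twice daily on days 15–18. Testing followed the first dose on day 15 and the last dose on day 18. Mechanical withdrawal threshold by von Frey up–down method, four samplings averaged. 10 rats/group.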

Mus musculus [2] = assay: Toxicity in Kun Ming mouse assessed as impair in motor coordination at 40 to 160 mg/kg, ig measured after 30 to 120 mins by rotarod test; assay type: organism-based; conditions: in vivo, po
In short: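 Mice were pre-trained; any that could not stay 300 s on the rod at 10 rpm were excluded. Latency to fall from the rod rotating at 10 rpm was recorded 30, 60, 90 and 120 min after intragastric dosing. 8–10 mice per group.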

[3] = Clearance in Sprague-Dawley rat at 5 mg/kg, iv by LC-MS/MS analysis; assay type: ADME, organism-based; conditions: in vivo
In short: (§2)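 SD rats, n = 3/group. Dosing was either 5 mg/kg iv via tail vein in saline or 80 mg/kg by oral gavage as a suspension in 0.5% methylcellulose. Serial tail-vein blood was drawn into heparinized tubes at 0.5, 1, 2, 3, 4, 5, 6, 8 and 24 h. Plasma was separated, proteins precipitated with acetonitrile, and samples analysed by LC/MS.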

[4] = Half life in Sprague-Dawley rat at 5 mg/kg, iv by LC-MS/MS analysis; assay type: ADME, organism-based; conditions: in vivo; in short: as §2
Mus musculus [5] = assay: Antinociceptive activity in Kun Ming mouse assessed as paw licking time in delayed pain response phase at 80 mg/kg, ig administered 15 mins prior to formalin challenge measured after 15 to 45 mins post formalin dosing; assay type: functional
In short: (§3)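 Mice received 20 μL of 2.5% formalin (0.92% formaldehyde) in the dorsal right hind paw. Time spent licking or biting the paw was scored at 0–5 min (phase I) and 15–45 min (phase II), with a mirror behind the glass cylinder. Vehicle was 30% PEG 400 at 10 mL/kg, given 15 min before formalin. n = 10–12 per group. % antinociception = (LT_V − LT_D)/LT_V × 100.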

[6] = Half life in Sprague-Dawley rat at 80 mg/kg, po administered through gavage by LC-MS/MS analysis; assay type: ADME, organism-based; conditions: in vivo; in short: as §2
[7] = molecular target: Histamine H3 receptor (Rattus norvegicus) (UniProt Q9QYN8); assay: Displacement of [3H]-N-alpha-methylhistamine from H3 receptor in rat cerebral cortex at 1 uM after 30 mins by liquid scintillation counting analysis; assay type: tissue-based
Sequence of Histamine H3 receptor (Rattus norvegicus) (Q9QYN8 whole entry): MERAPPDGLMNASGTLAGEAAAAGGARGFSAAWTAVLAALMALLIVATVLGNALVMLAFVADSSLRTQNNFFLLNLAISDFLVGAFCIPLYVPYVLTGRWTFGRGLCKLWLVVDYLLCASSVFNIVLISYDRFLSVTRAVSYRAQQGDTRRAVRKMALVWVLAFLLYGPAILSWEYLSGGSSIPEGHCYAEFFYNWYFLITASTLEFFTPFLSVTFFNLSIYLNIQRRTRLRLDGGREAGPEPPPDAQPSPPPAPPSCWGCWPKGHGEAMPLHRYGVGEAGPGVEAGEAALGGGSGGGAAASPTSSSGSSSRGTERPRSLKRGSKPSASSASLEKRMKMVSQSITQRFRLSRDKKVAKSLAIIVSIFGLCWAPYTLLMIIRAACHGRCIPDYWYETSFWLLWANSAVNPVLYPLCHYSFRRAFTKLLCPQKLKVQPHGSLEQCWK

[8] = molecular target: Glutamate NMDA receptor (Rattus norvegicus) (UniProt P35439+Q00959+Q00960+Q00961+Q62645+Q8VHN2+Q9R1M7); assay: Displacement of [3H]-glycine from NMDA receptor in rat hippocampal membrane at 1 uM after 30 mins by liquid scintillation counting analysis; assay type: cell membranes; conditions: Hippocampus
Mus musculus [9] = assay: Antiallodynic activity in ig dosed Kun Ming mouse assessed as inhibition of formalin-induced pain in delayed pain response phase administered 15 mins prior to formalin challenge measured after 15 to 45 mins post formalin dosing; assay type: functional; in short: as §3
[10] = molecular target: Sodium channel protein type 9 subunit alpha (Homo sapiens) (UniProt Q15858); assay: Inhibition of human Nav 1.7 expressed in HEK293 cells at 1 uM by electrophysiological assay; assay type: cell-based
Sequence of Sodium channel protein type 9 subunit alpha (Homo sapiens) (Q15858 whole entry, looked up): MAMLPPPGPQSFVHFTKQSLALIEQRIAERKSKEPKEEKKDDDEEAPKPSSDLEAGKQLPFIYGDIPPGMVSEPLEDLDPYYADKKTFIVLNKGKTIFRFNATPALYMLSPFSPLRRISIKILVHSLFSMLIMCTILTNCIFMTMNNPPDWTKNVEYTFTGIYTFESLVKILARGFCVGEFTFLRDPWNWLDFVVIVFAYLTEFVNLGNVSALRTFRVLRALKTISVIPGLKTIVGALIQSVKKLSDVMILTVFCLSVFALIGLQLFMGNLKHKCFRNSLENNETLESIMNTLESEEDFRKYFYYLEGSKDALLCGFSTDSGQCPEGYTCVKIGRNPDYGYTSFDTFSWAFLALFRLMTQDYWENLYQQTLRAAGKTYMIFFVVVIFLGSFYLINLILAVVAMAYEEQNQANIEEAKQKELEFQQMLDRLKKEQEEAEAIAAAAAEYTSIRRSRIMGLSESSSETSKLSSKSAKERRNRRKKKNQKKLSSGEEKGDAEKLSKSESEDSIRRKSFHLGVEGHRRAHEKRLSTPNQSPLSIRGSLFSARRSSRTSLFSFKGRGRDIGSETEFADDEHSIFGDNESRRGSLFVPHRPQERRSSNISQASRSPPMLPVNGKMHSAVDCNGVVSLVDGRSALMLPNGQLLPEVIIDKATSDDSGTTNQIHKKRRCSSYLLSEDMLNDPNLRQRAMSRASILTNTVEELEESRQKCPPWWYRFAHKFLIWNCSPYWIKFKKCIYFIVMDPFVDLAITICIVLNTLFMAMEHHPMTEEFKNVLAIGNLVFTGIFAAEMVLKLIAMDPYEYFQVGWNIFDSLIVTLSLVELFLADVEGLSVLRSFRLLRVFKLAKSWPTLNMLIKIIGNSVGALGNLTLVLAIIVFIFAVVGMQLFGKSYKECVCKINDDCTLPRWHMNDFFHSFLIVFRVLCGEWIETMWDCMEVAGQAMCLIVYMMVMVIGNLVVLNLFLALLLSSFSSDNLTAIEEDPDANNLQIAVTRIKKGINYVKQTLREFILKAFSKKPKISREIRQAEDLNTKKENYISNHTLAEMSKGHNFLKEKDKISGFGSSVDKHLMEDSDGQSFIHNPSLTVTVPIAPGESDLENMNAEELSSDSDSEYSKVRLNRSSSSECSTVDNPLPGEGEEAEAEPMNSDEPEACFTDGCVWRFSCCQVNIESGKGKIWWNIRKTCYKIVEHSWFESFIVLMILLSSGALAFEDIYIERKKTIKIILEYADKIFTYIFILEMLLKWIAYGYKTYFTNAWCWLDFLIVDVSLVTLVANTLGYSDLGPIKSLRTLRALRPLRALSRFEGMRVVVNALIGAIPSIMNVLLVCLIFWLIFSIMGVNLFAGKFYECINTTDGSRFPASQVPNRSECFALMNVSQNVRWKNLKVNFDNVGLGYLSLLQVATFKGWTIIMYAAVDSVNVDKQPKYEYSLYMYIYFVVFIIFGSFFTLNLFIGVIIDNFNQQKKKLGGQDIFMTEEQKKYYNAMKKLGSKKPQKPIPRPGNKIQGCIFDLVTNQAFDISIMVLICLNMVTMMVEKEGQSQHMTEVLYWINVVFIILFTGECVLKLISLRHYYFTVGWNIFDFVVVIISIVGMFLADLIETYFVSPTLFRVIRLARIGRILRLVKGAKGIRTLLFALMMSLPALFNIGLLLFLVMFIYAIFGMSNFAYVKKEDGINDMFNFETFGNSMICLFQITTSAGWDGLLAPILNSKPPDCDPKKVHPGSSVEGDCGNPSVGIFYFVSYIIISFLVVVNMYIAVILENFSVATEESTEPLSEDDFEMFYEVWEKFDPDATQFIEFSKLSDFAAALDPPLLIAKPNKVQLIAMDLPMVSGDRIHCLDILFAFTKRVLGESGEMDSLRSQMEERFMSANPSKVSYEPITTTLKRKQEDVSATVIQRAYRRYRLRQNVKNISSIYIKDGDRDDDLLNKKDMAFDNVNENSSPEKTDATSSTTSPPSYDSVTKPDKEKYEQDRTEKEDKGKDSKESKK

[11] = Displacement of [3H]-DTG from Sigma2 receptor in Dunkin Hartley guinea pig brain membrane after 120 mins by liquid scintillation counting analysis in presence of sigma1 blocker (+)-SKF-10047; design: species or system Cavia porcellus
In short: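 Guinea pig brain P2 membranes incubated with 3 nM [³H]-DTG plus 400 nM (+)-SKF-10047 to block σ1 sites, Tris-HCl pH 8.0, 25 °C for 120 min; nonspecific binding with DTG. Filtration on PEI-presoaked GF/B filters, scintillation counting. […] At least three experiments.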

Mus musculus [12] = assay: Antinociceptive activity in Kun Ming mouse assessed as paw biting time in delayed pain response phase at 80 mg/kg, ig administered 15 mins prior to formalin challenge measured after 15 to 45 mins post formalin dosing; assay type: functional; in short: as §3
[13] = AUC (0 to last) in Sprague-Dawley rat at 80 mg/kg, po administered through gavage by LC-MS/MS analysis; assay type: ADME, organism-based; design: dose 80 mg/kg, time 0 - last, route oral; conditions: in vivo
In short: (§4)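 Oral gavage to rats (n = 3/group), 80 mg/kg as suspension in 0.5% methylcellulose. Blood drawn serially from lateral tail vein into heparinized tubes at 30 min and 1, 2, 3, 4, 5, 6, 8 and 24 h. Plasma obtained by centrifugation, acetonitrile protein precipitation, LC/MS quantification.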

[14] = molecular target: Transient receptor potential cation channel subfamily V member 1 (Homo sapiens) (UniProt Q8NER1); assay: Inhibition of human TRPV-1 expressed in HEK293 cells at 1 uM by whole cell patch clamp method; assay type: cell-based
Sequence of Transient receptor potential cation channel subfamily V member 1 (Homo sapiens) (Q8NER1 whole entry): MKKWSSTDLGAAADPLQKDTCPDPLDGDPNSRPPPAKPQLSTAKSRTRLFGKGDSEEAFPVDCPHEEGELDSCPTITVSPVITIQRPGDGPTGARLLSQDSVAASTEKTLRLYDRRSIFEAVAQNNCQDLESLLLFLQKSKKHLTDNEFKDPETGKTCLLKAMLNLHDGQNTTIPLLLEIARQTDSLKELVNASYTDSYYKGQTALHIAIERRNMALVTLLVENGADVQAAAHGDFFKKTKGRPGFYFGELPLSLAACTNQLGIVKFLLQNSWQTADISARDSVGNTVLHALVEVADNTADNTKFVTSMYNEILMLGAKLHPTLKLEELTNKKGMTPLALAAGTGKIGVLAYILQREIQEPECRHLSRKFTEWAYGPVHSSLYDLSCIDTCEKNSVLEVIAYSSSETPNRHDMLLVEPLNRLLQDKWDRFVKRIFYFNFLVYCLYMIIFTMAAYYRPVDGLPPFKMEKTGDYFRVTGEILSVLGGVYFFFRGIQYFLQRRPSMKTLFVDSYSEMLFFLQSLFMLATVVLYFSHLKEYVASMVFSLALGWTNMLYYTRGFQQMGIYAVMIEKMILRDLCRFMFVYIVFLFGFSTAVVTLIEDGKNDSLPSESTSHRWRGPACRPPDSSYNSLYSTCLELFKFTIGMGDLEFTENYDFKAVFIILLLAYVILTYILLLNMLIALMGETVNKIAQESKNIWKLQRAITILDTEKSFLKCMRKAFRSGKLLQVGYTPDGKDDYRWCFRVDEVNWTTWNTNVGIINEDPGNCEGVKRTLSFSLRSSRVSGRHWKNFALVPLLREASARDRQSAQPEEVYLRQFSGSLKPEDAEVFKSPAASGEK

[15] = AUC (0 to infinity) in Sprague-Dawley rat at 80 mg/kg, po administered through gavage by LC-MS/MS analysis; assay type: ADME, organism-based; design: dose 80 mg/kg, route oral, time infinity; conditions: in vivo; in short: as §4
Rattus norvegicus [16] = assay: Antiallodynic activity in po dosed Sprague-Dawley rat chronic constriction injury-induced neuropathic pain model assessed as inhibition of mechanical allodynia administered as single dose on day 15th post surgery by Von frey test; assay type: functional; in short: as §1
Rattus norvegicus [17] = assay: Antiallodynic activity in po dosed Sprague-Dawley rat chronic constriction injury-induced neuropathic pain model assessed as inhibition of thermal hypersensitivity administered as bid on day 15th and 18th post surgery by plantar test; assay type: functional
In short: (§5)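 CCI or sham SD rats, 10 per group, dosed orally in 0.5% methylcellulose (10 mL/kg) twice daily on days 15–18. Tested after the first dose on day 15 and the last dose on day 18. Plantar test: after 30 min acclimation on a glass floor, radiant heat was applied under the hind paw and withdrawal latency recorded. 30 s cutoff; mean of four samplings.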

[18] = AUC (0 to infinity) in Sprague-Dawley rat at 5 mg/kg, iv by LC-MS/MS analysis; assay type: ADME, organism-based; design: dose 5 mg/kg, time infinity, route intravenous; conditions: in vivo
In short: (§6)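 Rats (n = 3/group) dosed via lateral tail vein, 5 mg/kg in 100% saline. Serial tail-vein blood into heparinized tubes at 30 min and 1, 2, 3, 4, 5, 6, 8 and 24 h. Plasma separated by centrifugation, proteins precipitated with acetonitrile, analysed by LC/MS.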

[19] = molecular target: Cannabinoid receptor 1 (Homo sapiens) (UniProt P21554); assay: Displacement of [3H]-CP-55940 from human CB1 receptor expressed in CHO cells at 1 uM after 90 mins by liquid scintillation counting analysis; assay type: cell-based
Sequence of Cannabinoid receptor 1 (Homo sapiens) (P21554 whole entry): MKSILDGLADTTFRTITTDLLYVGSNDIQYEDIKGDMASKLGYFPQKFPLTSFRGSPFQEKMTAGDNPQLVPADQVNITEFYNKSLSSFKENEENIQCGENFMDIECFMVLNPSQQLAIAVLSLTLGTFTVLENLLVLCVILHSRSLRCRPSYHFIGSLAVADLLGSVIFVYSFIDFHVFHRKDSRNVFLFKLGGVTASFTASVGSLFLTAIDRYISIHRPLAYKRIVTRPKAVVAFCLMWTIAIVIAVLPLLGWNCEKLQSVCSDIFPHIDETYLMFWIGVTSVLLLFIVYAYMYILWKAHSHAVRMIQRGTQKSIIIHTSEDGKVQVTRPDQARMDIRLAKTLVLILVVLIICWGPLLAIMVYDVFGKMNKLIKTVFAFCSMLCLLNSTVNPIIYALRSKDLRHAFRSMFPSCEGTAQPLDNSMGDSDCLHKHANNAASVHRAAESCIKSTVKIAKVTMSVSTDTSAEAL

Rattus norvegicus [20] = assay: Antiallodynic activity in po dosed Sprague-Dawley rat chronic constriction injury-induced neuropathic pain model assessed as inhibition of thermal hypersensitivity administered as single dose on day 15th post surgery by plantar test; assay type: functional; in short: as §5
[21] = Oral bioavailability in Sprague-Dawley rat at 80 mg/kg administered through gavage by LC-MS/MS analysis; assay type: ADME, organism-based; conditions: in vivo; in short: as §2
[22] = Cmax in Sprague-Dawley rat at 80 mg/kg, po administered through gavage by LC-MS/MS analysis; assay type: ADME, organism-based; design: dose 80 mg/kg, route oral; conditions: in vivo; in short: as §2
[23] = AUC (0 to last) in Sprague-Dawley rat at 5 mg/kg, iv by LC-MS/MS analysis; assay type: ADME, organism-based; design: dose 5 mg/kg, route intravenous, time 0 - last; conditions: in vivo; in short: as §6

For `O=c1ccc(OCCCN2CCCCC2)nn1-c1ccc(Cl)c(Cl)c1`, the ED50 (Rattus norvegicus [1]) was 40.3 mg/kg, the Activity (Mus musculus [2]) was “Non-toxic” and the clearance [3] was 49.3 mL/min/kg. For the same compound, the half-life [4] was 1.39 h, the Time (Mus musculus [5]) was 45.88 s and the half-life [6] was 2.88 h. For the same compound, the inhibition [7] was less than 50%, the inhibition [8] was less than 50% and the Activity (Mus musculus [9]) was “Dose-dependent effect”. The ED50 (Mus musculus [9]; po) was 49 mg/kg, the inhibition [10] was less than 50% and the Ki [11] was 1910 nM. For the same compound, the Time (Mus musculus [12]) was 41.16 s, the AUC(0-t) [13] was 11700 ng·h/mL and the inhibition [14] was less than 50%. The AUC(0-inf) [15] was 13400 ng·h/mL, the ED50 (Rattus norvegicus [16]) was 51.9 mg/kg and the ED50 (Rattus norvegicus [17]) was 16.9 mg/kg. The AUC(0-inf) [18] was 956 ng·h/mL, the inhibition [19] was less than 50% and the ED50 (Rattus norvegicus [20]) was 18.6 mg/kg. It also gave a bioavailability [21] of 87.5%, a Cmax [22] of 2920 ng/mL and an AUC(0-t) [23] of 931 ng·h/mL.
